The values below come from ChEMBL document CHEMBL1154050, “Design, synthesis and hypolipidemic activity of novel 2-(naphthalen-2-yloxy)propionic acid derivatives as desmethyl fibrate analogs” (2009).

The source made the active and inactive calls. No cut-off for these calls is given here.

The first test relates to Rattus norvegicus. Nature of the test: Antihyperlipidemic activity in high-cholesterol diet fed Wistar albino rat model assessed as ratio of LDL level to HDL level at 20 mg/kg, po. The class given is functional. The gist of the method: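 The ratio was calculated from group mean LDL and mean HDL. It used the HCD rat model (2% cholesterol, 1% cholic acid, 14 days), oral dosing at 20 mg/kg in 0.5% CMC on days 8–14, and n=6. Serum was taken from tail blood after a 12 h fast. HDL was measured by kit and LDL was derived by Friedewald's formula.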
In the case of `CC(Oc1ccc2ccccc2c1)c1n[nH]c(=S)n1-c1ccccc1` (centres undefined), the Ratio was found to be 3.75.
The same measure, in the same setting: then `CCSc1nnc(C(C)Oc2ccc3ccccc3c2)n1-c1ccccc1` (centres undefined), with 3.4; and `COc1ccc(/C=N/NC(=O)C(C)Oc2ccc3ccccc3c2)cc1` (centres undefined), with 5.4; and `CC(Oc1ccc2ccccc2c1)C(=O)NNC(=S)Nc1ccccc1` (centres undefined), with 5.7.
Same read-out and setting: in the case of `C/C(=N\NC(=O)C(C)Oc1ccc2ccccc2c1)c1ccc(Br)cc1` (centres undefined) it was 6.04; in that of `Cc1ccc(C)c(OCCCC(C)(C)C(=O)O)c1` [GEMFIBROZIL], 4.81; in that of `C=CCNC(=S)NNC(=O)C(C)Oc1ccc2ccccc2c1` (centres undefined), 8.16.
As for `CCSc1nnc(C(C)Oc2ccc3ccccc3c2)n1CC` (centres undefined), the Ratio came to 4.5.
Regarding `CC(Oc1ccc2ccccc2c1)C(=O)N1N=C(c2ccccc2)CC1(O)c1ccccc1` (centres undefined), the Ratio is 3.99.
For the compound `CC(Oc1ccc2ccccc2c1)C(=O)N/N=C/c1ccc([N+](=O)[O-])cc1` (centres undefined), the Ratio worked out at 4.74.
Regarding `CC1=NN(C(=O)C(C)Oc2ccc3ccccc3c2)C(=O)C1` (centres undefined), the Ratio is recorded as 4.54.
As to `CC(Oc1ccc2ccccc2c1)c1n[nH]c(=S)o1` (centres undefined), the Ratio is given as 3.29.
Still for that read-out and setting: then `COc1ccc(NC(=O)C(C)Oc2ccc3ccccc3c2)cc1` (centres undefined), with 5.19.
With `CC(C)=NNC(=O)C(C)Oc1ccc2ccccc2c1` (centres undefined), the Ratio is given as 6.1.
Turning to `CCNC(=S)NNC(=O)C(C)Oc1ccc2ccccc2c1` (centres undefined), the Ratio is 6.71.
On the same count and under the same terms, in the case of `CCn1c(C(C)Oc2ccc3ccccc3c2)n[nH]c1=S` (centres undefined) it was 3.61.

For the next test, the system named is Rattus norvegicus. Nature of the test: Antihyperlipidemic activity in high-cholesterol diet fed Wistar albino rat model assessed as reduction in serum total cholesterol level at 20 mg/kg, po. The class given is functional. The essentials:
(§1)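 Adult male rats given high cholesterol diet (2% cholesterol, 1% cholic acid) for 14 days, dosed orally at 20 mg/kg in 0.5% CMC on days 8–14. Normal-chow and HCD vehicle controls were included, n=6 per group. After a 12 h fast on day 14, tail blood was taken under mild ether anesthesia. Serum TC, TG and HDL were measured by kit spectrophotometry, and LDL was calculated by Friedewald's formula. Values are percent change versus the HCD control.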
As for `CC(Oc1ccc2ccccc2c1)c1n[nH]c(=S)n1-c1ccccc1` (centres undefined), the outcome was inactive.
Still for that read-out and setting: then `CCSc1nnc(C(C)Oc2ccc3ccccc3c2)n1-c1ccccc1` (centres undefined), with 19.44%; and `COc1ccc(/C=N/NC(=O)C(C)Oc2ccc3ccccc3c2)cc1` (centres undefined), with “inactive”; and `CC(Oc1ccc2ccccc2c1)C(=O)NNC(=S)Nc1ccccc1` (centres undefined), with “inactive”.
For the compound `C/C(=N\NC(=O)C(C)Oc1ccc2ccccc2c1)c1ccc(Br)cc1` (centres undefined), the outcome was inactive.
As for `Cc1ccc(C)c(OCCCC(C)(C)C(=O)O)c1` [GEMFIBROZIL], the Activity is 4.68%.
Take `C=CCNC(=S)NNC(=O)C(C)Oc1ccc2ccccc2c1` (centres undefined): the outcome was inactive.
In the case of `CCSc1nnc(C(C)Oc2ccc3ccccc3c2)n1CC` (centres undefined), the result was inactive.
Still for that read-out and setting: then `CC(Oc1ccc2ccccc2c1)C(=O)N1N=C(c2ccccc2)CC1(O)c1ccccc1` (centres undefined), with “inactive”; and `CC(Oc1ccc2ccccc2c1)C(=O)N/N=C/c1ccc([N+](=O)[O-])cc1` (centres undefined), with “inactive”; and `CC1=NN(C(=O)C(C)Oc2ccc3ccccc3c2)C(=O)C1` (centres undefined), with 15.89%.
On the same count and under the same terms, then `CC(Oc1ccc2ccccc2c1)c1n[nH]c(=S)o1` (centres undefined), with 16.18%; and `COc1ccc(NC(=O)C(C)Oc2ccc3ccccc3c2)cc1` (centres undefined), with “inactive”; and `CC(C)=NNC(=O)C(C)Oc1ccc2ccccc2c1` (centres undefined), with “inactive”.
As for `CCNC(=S)NNC(=O)C(C)Oc1ccc2ccccc2c1` (centres undefined), the outcome was inactive.
The same measure, in the same setting: in the case of `CCn1c(C(C)Oc2ccc3ccccc3c2)n[nH]c1=S` (centres undefined) it was “inactive”.

A further test relates to Rattus norvegicus. The test is described as follows: Antihyperlipidemic activity in high-cholesterol diet fed Wistar albino rat model assessed as reduction in serum LDL level at 20 mg/kg, po. It is filed as functional. The essentials: as §1
Turning to `CC(Oc1ccc2ccccc2c1)c1n[nH]c(=S)n1-c1ccccc1` (centres undefined), the outcome was Active.
Take `CCSc1nnc(C(C)Oc2ccc3ccccc3c2)n1-c1ccccc1` (centres undefined): the Activity stood at 19.15%.
Take `CCSc1nnc(C(C)Oc2ccc3ccccc3c2)n1CC` (centres undefined): the outcome was Active.
On to `CC1=NN(C(=O)C(C)Oc2ccc3ccccc3c2)C(=O)C1` (centres undefined), for which the Activity was determined as 21.74%.
Same read-out and setting: then `CC(Oc1ccc2ccccc2c1)c1n[nH]c(=S)o1` (centres undefined), with 19.58%; and `CCn1c(C(C)Oc2ccc3ccccc3c2)n[nH]c1=S` (centres undefined), with “Active”; and `CC(Oc1ccc2ccccc2c1)C(=O)O` (centres undefined), with “Active”.

A further test has as its system Rattus norvegicus. The test is described as follows: Antihyperlipidemic activity in high-cholesterol diet fed Wistar albino rat model assessed as increase in serum HDL level at 20 mg/kg, po. It is filed as functional. The essentials: as §1
Turning to `CC(Oc1ccc2ccccc2c1)c1n[nH]c(=S)n1-c1ccccc1` (centres undefined), the Activity is 47.78%.
Regarding `CCSc1nnc(C(C)Oc2ccc3ccccc3c2)n1-c1ccccc1` (centres undefined), the Activity is 51.21%.
`COc1ccc(/C=N/NC(=O)C(C)Oc2ccc3ccccc3c2)cc1` (centres undefined): the outcome was Active.
Still for that read-out and setting: then `CC(Oc1ccc2ccccc2c1)C(=O)NNC(=S)Nc1ccccc1` (centres undefined), with “Active”; and `C/C(=N\NC(=O)C(C)Oc1ccc2ccccc2c1)c1ccc(Br)cc1` (centres undefined), with “Active”.
The same measure, in the same setting: in the case of `Cc1ccc(C)c(OCCCC(C)(C)C(=O)O)c1` [GEMFIBROZIL] it was 25.18%; in that of `C=CCNC(=S)NNC(=O)C(C)Oc1ccc2ccccc2c1` (centres undefined), “Active”.
The same measure, in the same setting: then `CCSc1nnc(C(C)Oc2ccc3ccccc3c2)n1CC` (centres undefined), with “Active”; and `CC(Oc1ccc2ccccc2c1)C(=O)N1N=C(c2ccccc2)CC1(O)c1ccccc1` (centres undefined), with 49.73%.
With `CC(Oc1ccc2ccccc2c1)C(=O)N/N=C/c1ccc([N+](=O)[O-])cc1` (centres undefined), the outcome was Active.
In the case of `CC1=NN(C(=O)C(C)Oc2ccc3ccccc3c2)C(=O)C1` (centres undefined), the outcome was Active.
With `CC(Oc1ccc2ccccc2c1)c1n[nH]c(=S)o1` (centres undefined), the Activity is listed as 55.42%.
Turning to `COc1ccc(NC(=O)C(C)Oc2ccc3ccccc3c2)cc1` (centres undefined), the outcome was Active.
Same read-out and setting: in the case of `CC(C)=NNC(=O)C(C)Oc1ccc2ccccc2c1` (centres undefined) it was “Active”.
As for `CCNC(=S)NNC(=O)C(C)Oc1ccc2ccccc2c1` (centres undefined), the outcome was Active.
`CCn1c(C(C)Oc2ccc3ccccc3c2)n[nH]c1=S` (centres undefined): the Activity came to 48.25%.
On to `CC(Oc1ccc2ccccc2c1)C(=O)O` (centres undefined), for which the outcome was Active.

The test system of a further test is Rattus norvegicus. Nature of the test: Antihyperlipidemic activity in high-cholesterol diet fed Wistar albino rat model assessed as reduction in serum triglyceride level at 20 mg/kg, po. The class given is functional. The essentials:
as §1
Turning to `CC(Oc1ccc2ccccc2c1)c1n[nH]c(=S)n1-c1ccccc1` (centres undefined), the result was inactive.
The same measure, in the same setting: then `CCSc1nnc(C(C)Oc2ccc3ccccc3c2)n1-c1ccccc1` (centres undefined), with 19.07%.
Same read-out and setting: in the case of `Cc1ccc(C)c(OCCCC(C)(C)C(=O)O)c1` [GEMFIBROZIL] it was 22.23%; in that of `CCSc1nnc(C(C)Oc2ccc3ccccc3c2)n1CC` (centres undefined), “inactive”; in that of `CC(Oc1ccc2ccccc2c1)C(=O)N1N=C(c2ccccc2)CC1(O)c1ccccc1` (centres undefined), “inactive”.
Same read-out and setting: then `CC(Oc1ccc2ccccc2c1)C(=O)N/N=C/c1ccc([N+](=O)[O-])cc1` (centres undefined), with “inactive”; and `CC(Oc1ccc2ccccc2c1)c1n[nH]c(=S)o1` (centres undefined), with 26.78%.
As to `CCn1c(C(C)Oc2ccc3ccccc3c2)n[nH]c1=S` (centres undefined), the Activity is 20.88%.
